A selection: hits, their analogues and other compounds. The true share with any hit is near 2.5%.
Rin1-Abl PPI inh = human Rin1-Abl interaction inhibition | TR-FRET Rin1/Abl binding, biochemical | inhibition, % at 7.35 µM | 0.4% of 360,000 active | AID 588664; in the data active means inhibition above about 5%, passing the limit was not always enough
Beta2AR agonist = activates human beta-2 adrenergic receptor causing internalization. P07550. Am2.2-beta2AR cells, FAP receptor internalization, flow cytometry. response, % (test concentration not listed). 0.43% of 340,000 active. AID 504454;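 active means response above a set limit, near 3 SD of response in nonfluorescent compounds, cut at about 42% in these data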
Target sequence (P07550 whole entry, looked up): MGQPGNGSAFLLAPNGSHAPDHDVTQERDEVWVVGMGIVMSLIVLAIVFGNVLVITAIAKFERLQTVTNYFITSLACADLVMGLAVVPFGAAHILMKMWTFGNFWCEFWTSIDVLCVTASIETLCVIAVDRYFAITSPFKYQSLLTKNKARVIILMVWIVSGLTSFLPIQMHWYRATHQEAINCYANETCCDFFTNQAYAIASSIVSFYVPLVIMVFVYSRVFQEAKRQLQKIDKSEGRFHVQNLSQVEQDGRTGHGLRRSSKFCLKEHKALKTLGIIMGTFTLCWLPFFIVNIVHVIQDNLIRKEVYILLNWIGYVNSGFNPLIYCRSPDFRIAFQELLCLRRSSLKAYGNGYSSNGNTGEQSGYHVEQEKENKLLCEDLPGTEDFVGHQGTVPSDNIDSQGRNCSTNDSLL
Arr AP2 block = human beta-arrestin and AP2 interaction inhibition; FITC-arrestin peptide / GST-AP2 beads, flow cytometry; AP2 beta2 appendage carries R879A mutation; inhibition, % at 10 µM; 0.31% of 340,000 active;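 active means inhibition above a set limit, near 3 SD of compounds lacking own fluorescence, cut at about 54% in these data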;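 further: plate controls were DMSO wells for no effect and 5 µM unlabelled arrestin peptide for full effect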
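System: GST-AP2 R879A glutathione beads | Also added: FITC-arrestin peptide, 50 nM | Times: 12 min plus 1 h, RT | Signal: Bead flow cytometry, FITC channel | Buffer or medium: PBS with 0.05% Tween 20 and 0.1% BSA | Read-out basis: Percent drop in bead-associated FITC signal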
MBD2 inh = inhibitors of human MBD2 binding to methylated oligonucleotide; Q9UBB5; TR-FRET; 0.31% of 370,000 active; AID 686964; inhibition, % at 4.4 µM; in the data active means inhibition above about 13%
UHRF1 binding = blocks human UHRF1 binding to methylated DNA; 0.75% of 370,000 active; AID 687016; inhibition, % at 4.4 µM; UHRF1 binding to methylated oligo, TR-FRET; Q96T88; in the data active means inhibition above about 21%;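 further: UHRF1 SRA domain binding a hemimethylated CpG hairpin DNA probe; 0% = median of test compound wells and 100% = reference inhibitor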
ABHD5-PLIN5 inh = blocks binding of human ABHD5 to perilipin-5. AID 602281. inhibition, % at 4 µM. 0.78% of 360,000 active. Split G. princeps luciferase complementation, luminescence, 4 h;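 active means inhibition above the mean inhibition across every tested compound plus 3 SD, cut at about 22% in these data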;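 further: 0% = DMSO only wells and the 100% control is not disclosed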
Arr-AP2 CP1 = inhibitors of human beta-arrestin and AP2 interaction. shares compounds with Arr AP2 block. GST-AP2 beads, FITC arrestin peptide binding, flow cytometry; GST-fused beta2-adaptin appendage, R879A mutant. 2% of 1,300 active. inhibition, % at 10 µM. AID 504908;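 active means inhibition above a set limit, roughly 3 SD of non-fluorescent compound noise, cut at about 38% in these data; inactive means inhibition at or below that limit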;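 further: loss of bead fluorescence from 50 nM FITC arrestin peptide bound to appendage; 0% = negative control wells and 100% = excess unlabelled arrestin peptide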
GST GSH counter = disrupts GST binding to glutathione beads, arrestin-AP2 artifact. shares compounds with Arr AP2 block. GST-fluorescein binding to GSH beads, fluorescence, counter-screen. inhibition, % at 10 µM. 2% of 1,300 active. AID 588338;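 active means inhibition above 50%, about 3 SD of the inhibition seen with non-fluorescent compounds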;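 further: fluorescein maleimide labelled GST captured on 4 micron glutathione beads; higher means more loss of bead fluorescence from quenching or blocked binding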
An asterisk follows results filed as active; x = no result shown.

SMILES	Rin1-Abl PPI inh	Beta2AR agonist	Arr AP2 block	MBD2 inh	UHRF1 binding	ABHD5-PLIN5 inh	Arr-AP2 CP1	GST GSH counter
CCC[C@H]1[C@@H](OC(=O)NCc2ccc(C)o2)CC[C@@]23CCCN2C(=O)CCC[C@@H]13	x	x	x	-3.9	-0.6	x	x	x
CCOc1ccc(CN2CCN(Cc3cc4ccccc4o3)CC2CCO)cc1 (stereo not drawn)	-0.3	5.7	65.5*	-1.9	2.6	6.7	5.4	2.5
CCCC(=O)N(Cc1cc(=O)[nH]c2ccccc12)c1ccccc1C	1.6	1.3	60.9*	-0.7	-0.3	0.2	8.3	-1.2
CCCCCCCCNC(=O)C1CSCCS(=O)(=O)N1Cc1ccccc1 (stereo not drawn)	x	x	x	-4.2	-0.9	x	x	x
CCOc1ccc(C(=O)NC(=S)Nc2ncccc2C)cc1[N+](=O)[O-]	0.2	-20.5	58.4*	4.1	7.9	3.9	-10.5	-9.9
CC1CN(C(=O)c2ccc(NS(=O)(=O)c3ccc(F)c(F)c3)cc2)CC(C)O1 (stereo not drawn)	0.9	-3.9	56.2*	1.7	-2.9	6.7	-1.0	-11.4
CCOC(=O)C1CCN(C(=O)COC(=O)c2ccccc2OCC)CC1	-0.3	-0.3	29.4	2.8	2.0	0.5	x	x
O=C(Nc1ccccc1F)n1ncc2cc(Cl)ccc21	3.1	0.7	62.5*	2.5	1.3	0.8	-2.2	-4.4
CCN(CC)C(=O)c1cccc(NC(=O)C2=COCCO2)c1	0.4	-2.9	68.1*	1.5	-1.8	9.0	-11.7	-5.5
COc1ccc(C(=O)C2CCCN(C(=O)C3=CCCC3)C2)cc1OC (stereo not drawn)	-0.4	5.3	59.4*	2.1	0.4	-1.0	-10.1	x
Cc1ccc(CNC(=O)Cn2cnc(S(=O)(=O)N3CCC(C)CC3)c2)o1	0.9	-25.6	55.2*	-8.0	-1.0	22.1*	-4.0	-0.2
O=C(CSc1nc2sc3c(c2c(=O)n1-c1ccc(Cl)cc1)CCC3)Nc1ccc(C(=O)O)cc1	x	x	x	7.5	4.7	x	x	x
CSc1nc2c(c(=O)n1Cc1ccccc1)SC(C)C2 (stereo not drawn)	0.9	-6.0	55.5*	-0.2	4.3	5.3	-4.6	-1.7
CC(=O)OCC1=C(C(=O)O)N2C(=O)C(NC(=O)CCn3nc(C)c(Cl)c3C)C2SC1 (stereo not drawn)	-0.6	-0.8	-6.5	-2.4	-1.6	15.9	x	x
CC(C)Cn1c(N)c(C(=O)COC(=O)c2cccn2C)c(=O)n(C)c1=O	6.0	3.9	31.2	0.3	1.6	21.6	-6.8	-1.9
COc1cccc(NC(=O)NC2CCCCN(Cc3ccc(C)cc3)C2=O)c1 (stereo not drawn)	x	x	x	-2.6	-2.0	x	x	x
Cc1ccc(NC(=O)CCCSc2nc3ccccc3[nH]2)cc1	3.0	-23.5	2.8	4.5	0.0	4.8	x	x
CCc1ccc2[nH]c(=O)c(CN(CCN(CC)CC)C(=O)NC3CCCCC3)cc2c1	-1.4	17.6	76.1*	-4.8	2.5	1.1	8.3	-6.7
C#Cc1cccc(NC(=O)Cc2cccs2)c1	-0.6	-3.0	56.3*	-6.4	-2.9	4.3	2.8	-8.4
NC(=O)NCC(c1ccccc1)C1CCCCC1 (stereo not drawn)	1.2	6.5	61.4*	-0.1	-0.2	9.9	-6.7	-2.2
COc1ccccc1/C=C1/SC(=O)N(CCC(=O)Nc2ccc(S(=O)(=O)Nc3nccs3)cc2)C1=O	-0.5	-3.0	60.7*	-4.8	-1.0	6.4	2.7	1.9
C#CCN(C[C@@H]1[C@@H](OC(=O)NCc2ccc(OC)c(OC)c2)[C@@H](OC(=O)NCc2ccc(OC)c(OC)c2)Cn2c(=O)n(CCCCCC)c(=O)n21)S(=O)(=O)c1ccc(C)cc1	-1.5	x	x	-9.8	-0.5	-4.3	x	x
CCOc1ccc(S(=O)(=O)Nc2ccc(C(=O)NCC3CCCO3)cc2)cc1 (stereo not drawn)	-0.2	-11.6	56.0*	0.0	1.1	-0.1	21.0	-9.0
Cc1ccc2c(c1C)NC(C(=O)O)C1CC=CC21 (stereo not drawn)	6.6	2.5	25.6	x	x	9.1	x	x
CCC(C)NC(=O)C1CCC(CNS(=O)(=O)c2cccc3nsnc23)CC1 (stereo not drawn)	1.8	5.5	54.4*	x	x	-5.3	1.5	1.5

Screens (PubChem)
